According to ChEMBL document CHEMBL1149899 (J Med Chem, 2008):
Values after ≈ are worked out from the molar mass of the structure shown.

Legend:
[1] = Antitumor activity against human BXF T24 cells; format: functional, cell-based; details: T-24
Procedure, shortened: (§1)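 Panel of 38 human solid-tumour cell lines, each tested in a monolayer proliferation assay. Growth inhibition was expressed as IC50 and IC70 values. Testing was run at Oncotest.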

DU-145 [2] = experiment: Degradation of ErbB2 in human DU145 cell lysate by Western blot; format: functional, cell-based
Procedure, shortened: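 DU145 prostate cancer cells were exposed to 1 or 10 µM, with time points including 48 and 96 h. Cell lysates were probed by Western blot for ErbB2, cRaf1, Hsp90 and Hsp70.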

[3] = Antitumor activity against human MAXF 401NL cells; format: functional, cell-based; procedure, shortened: as §1
[4] = Antitumor activity against human LXF 529L cells; format: functional, cell-based; procedure, shortened: as §1
[5] = Antitumor activity against human LXF 289L cells; format: functional, cell-based; procedure, shortened: as §1
[6] = Antitumor activity against human PRXF PC3M cells; format: functional, cell-based; details: PC-3M; procedure, shortened: as §1
SW-620 = experiment: Antitumor activity against human CXF SW620 cells; format: functional, cell-based; procedure, shortened: as §1
[7] = Antitumor activity against human CNXF 498NL cells; format: functional, cell-based; procedure, shortened: as §1
[8] = Antitumor activity against human MEXF 514L cells; format: functional, cell-based; procedure, shortened: as §1
[9] = Antitumor activity against human PXF 1752L cells; format: functional, cell-based; procedure, shortened: as §1
[10] = Antitumor activity against human LXF 1121L cells; format: functional, cell-based; procedure, shortened: as §1
[11] = Antitumor activity against human MEXF 276L cells; format: functional, cell-based; details: MEXF276L; procedure, shortened: as §1
DU-145 [12] = experiment: Antitumor activity against human DU145 tumor xenografted mouse assessed delay for tumor doubling time at 10 mg/kg, ip; format: functional; details: route intraperitoneal
[13] = Antitumor activity against human RXF 486L cells; format: functional, cell-based; procedure, shortened: as §1
[14] = Antitumor activity against human HNXF 536L cells; format: functional, cell-based; procedure, shortened: as §1
[15] = Antitumor activity against human RXF 1781L cells; format: functional, cell-based; procedure, shortened: as §1
[16] = Antitumor activity against human OVXF 1619L cells; format: functional, cell-based; procedure, shortened: as §1
[17] = Antitumor activity against human MEXF 394NL cells; format: functional, cell-based; procedure, shortened: as §1
DU-145 [18] = experiment: Antitumor activity against human DU145 tumor xenografted mouse assessed delay for tumor quadrupling time at 10 mg/kg, ip; format: functional; details: route intraperitoneal
[19] = Antitumor activity against human OVXF 899L cells; format: functional, cell-based; procedure, shortened: as §1
[20] = Antitumor activity against human PAXF PANC1 cells; format: functional, cell-based; details: PANC-1; procedure, shortened: as §1
[21] = Antitumor activity against human CXF HCT116 cells; format: functional, cell-based; details: HCT-116; procedure, shortened: as §1

In the case of `CO[C@H]1[C@@H](OC)C[C@H](C)[C@@H](OC)C2=CC(=O)C=C(NC(=O)/C(C)=C/C=C\[C@H](C)[C@@H](OC(N)=O)/C(C)=C/[C@@H]1C)C2=O` [MACBECIN], the IC50 [1] is reported as 1.6 µg/mL (≈ 2.87 µM), the IC70 [1] is reported as 4.56 µg/mL (≈ 8.16 µM) and the IC90 [1] is reported as 35.9 µg/mL (≈ 64.3 µM). The Activity (DU-145 [2]) was “Dose-dependent effect”, the IC50 [3] was less than 0.01 µg/mL and the IC70 [3] was less than 0.01 µg/mL. For the same compound, the IC90 [3] was less than 100 µg/mL, the IC50 [4] was 8.19 µg/mL (≈ 14.7 µM) and the IC70 [4] was 25.6 µg/mL (≈ 45.9 µM). It also gave an IC90 [4] of 73 µg/mL (≈ 131 µM), an IC50 [5] of 27.7 µg/mL (≈ 49.6 µM) and an IC70 [5] of 59 µg/mL (≈ 106 µM). The IC90 [5] was 125 µg/mL (≈ 224 µM), the IC50 [6] was 0.009 µg/mL (≈ 0.0161 µM) and the IC70 [6] was 1.41 µg/mL (≈ 2.53 µM). The IC90 [6] was 19.9 µg/mL (≈ 35.7 µM), the IC50 (SW-620) was less than 0.01 µg/mL and the IC70 (SW-620) was less than 0.01 µg/mL. For the same compound, the IC90 (SW-620) was 7.36 µg/mL (≈ 13.2 µM), the IC50 [7] was less than 0.01 µg/mL and the IC70 [7] was 0.857 µg/mL (≈ 1.53 µM). For the same compound, the IC90 [7] was 27.8 µg/mL (≈ 49.8 µM), the IC50 [8] was 7.8 µg/mL (≈ 14 µM) and the IC70 [8] was 25.7 µg/mL (≈ 46 µM). For the same compound, the IC90 [8] was 83.8 µg/mL (≈ 150 µM), the IC50 [9] was 16.6 µg/mL (≈ 29.7 µM) and the IC70 [9] was 41.7 µg/mL (≈ 74.6 µM). It also gave an IC90 [9] of 105 µg/mL (≈ 187 µM), an IC50 [10] of 0.048 µg/mL (≈ 0.0859 µM) and an IC70 [10] of 1 µg/mL (≈ 1.79 µM). For the same compound, the IC90 [10] was 60 µg/mL (≈ 107 µM), the IC50 [11] was 13.9 µg/mL (≈ 24.9 µM) and the IC70 [11] was 51.8 µg/mL (≈ 92.7 µM). It also gave an IC90 [11] of 193 µg/mL (≈ 346 µM), a Time (DU-145 [12]) of 2.3 days and an IC50 [13] of 6.72 µg/mL (≈ 12 µM). For the same compound, the IC70 [13] was 20.5 µg/mL (≈ 36.8 µM), the IC90 [13] was 86.6 µg/mL (≈ 155 µM) and the IC50 [14] was 1.61 µg/mL (≈ 2.89 µM). It also gave an IC70 [14] of 4.22 µg/mL (≈ 7.55 µM), an IC90 [14] of 11 µg/mL (≈ 19.7 µM) and an IC50 [15] of 4.33 µg/mL (≈ 7.75 µM). For the same compound, the IC70 [15] was 25.9 µg/mL (≈ 46.4 µM), the IC90 [15] was 127 µg/mL (≈ 227 µM) and the IC50 [16] was 1.56 µg/mL (≈ 2.79 µM). The IC70 [16] was 9.15 µg/mL (≈ 16.4 µM), the IC90 [16] was greater than 100 µg/mL and the IC50 [17] was less than 0.01 µg/mL. It also gave an IC70 [17] of less than 0.01 µg/mL, an IC90 [17] of 31.6 µg/mL (≈ 56.6 µM) and a Time (DU-145 [18]) of 20.4 days. For the same compound, the IC50 [19] was 16.2 µg/mL (≈ 29 µM), the IC70 [19] was 47.2 µg/mL (≈ 84.6 µM) and the IC90 [19] was 138 µg/mL (≈ 247 µM). It also gave an IC50 [20] of 0.577 µg/mL (≈ 1.03 µM), an IC70 [20] of 3.59 µg/mL (≈ 6.43 µM) and an IC90 [20] of 139 µg/mL (≈ 249 µM). The IC50 [21] was 0.923 µg/mL (≈ 1.65 µM), the IC70 [21] was 6.06 µg/mL (≈ 10.8 µM) and the IC90 [21] was 51.8 µg/mL (≈ 92.7 µM).
